Each compound was assayed against Methionine--tRNA ligase, mitochondrial (Homo sapiens) (UniProt Q96GW9) (assay: human mtMetRS tRNA charging inhibition – biochemical, radioactivity, round 1, selectivity assay for T. brucei MetRS inhibitor project, late-stage follow-up (AID 743061;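 further: 0% = DMSO with full reaction and 100% = DMSO wells lacking tRNA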)). Conditions: recombinant human mtMetRS, [3H]Met tRNA charging, at 1 µM, stronger effect = higher value.
In short: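 Material: Recombinant human mitochondrial methionyl-tRNA synthetase (MetRS) | Medium: pH 8.0 buffer, 2.5 mM ATP | Reagent: [3H]Met 240 nM plus bulk E. coli tRNA | Compound: 10 and 1 µM | Schedule: 15 min compound–enzyme preincubation, then 1 h reaction at room temperature | Measured by: Scintillation counts of TCA-precipitated charged tRNA on filters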

SMILES | inhibition [%]
O=C(NCc1nc2ccccc2[nH]1)C1=C[C@H](C2CC2)C[C@H](OCc2ccc(CO)cc2)O1 | 7.99
O=C(NCc1nc2ccccc2[nH]1)C1=C[C@@H](c2ccccc2)C[C@@H](OCc2ccc(CO)cc2)O1 | -16.8
O=C(NCCc1nc2ccccc2[nH]1)c1ccc(Cl)c([N+](=O)[O-])c1 | 2.97
O=C(N/C(=C\c1cccnc1)c1nc2ccccc2[nH]1)c1cccc(Br)c1 | -19.7
CCN(CCc1nc2ccc(C)cc2[nH]1)C(=O)c1ccc2ncccc2c1 | -5.17
O=C(NCc1nc2ccccc2[nH]1)C1=C[C@H](c2csc3ccccc23)C[C@H](OCCCCO)O1 | -9.21
CCN(CC)C(=O)C(=O)c1cn(CC(=O)N2CCCc3ccccc32)c2ccccc12 | -14.3
COCCc1nc2ccc(C(=O)NCCc3nc4ccc(OC)cc4[nH]3)cc2o1 | -5.43
O=C1CC(NCCc2ccccc2)C(=O)N1c1ccc(Br)cc1 (stereo not given) | -12.9
CCO[C@H]1OC(C(=O)NCc2nc3ccccc3[nH]2)=C[C@@H](c2ccc(Br)cc2)[C@@H]1CCCO | -15
O=C(CSC1CC(=O)N(c2cccc(Cl)c2)C1=O)Nc1ccc(Br)cc1 (stereo not given) | -12.3
O=C(Cn1cc(C(=O)c2ccccc2)c2ccccc21)Nc1cccc(C(F)(F)F)c1 | -2.29
O=C(Cn1cc(C(=O)c2ccco2)c2ccccc21)Nc1cccc(C(F)(F)F)c1 | 2.74
CC(C)(C)[C@H]1C=C(C(=O)NCc2nc3ccccc3[nH]2)O[C@@H](OCc2ccc(CO)cc2)C1 | -20.5
COc1ccccc1NC(=O)Cn1cc(C(=O)C(=O)N2CCOCC2)c2ccccc21 | -9.04
COc1ccc(CNC(=O)CSc2nnc3c(n2)[nH]c2ccc(F)cc23)cc1 | -29.7
O=C(CC(=O)Nc1cccc(Cl)c1)NN=Cc1ccccc1 | -18.3
O=C(NCc1nc2ccccc2[nH]1)C1=C[C@H](c2ccccc2)C[C@H](OCc2ccc(CO)cc2)O1 | -8.08

SMILES | inhibition [%]
CCCCCCCCCC1NC(C(=O)O)Cc2c1[nH]c1ccccc21 (stereo not given) | -2.41
O=C(NCc1nc2ccccc2[nH]1)C1=C[C@@H](C2CC2)C[C@@H](OCc2ccc(CO)cc2)O1 | -11.4
CCOC(=O)N1CCC(Nc2c(Nc3ccc(F)cc3)c(=O)c2=O)CC1 | -8.53
O=C(NNC(=O)c1ccc(-n2cncn2)c([N+](=O)[O-])c1)c1ccc(Cl)cc1 | -30.3
CCN(CC)C(=O)C(=O)c1cn(CC(=O)Nc2cccc(C(F)(F)F)c2)c2ccccc12 | -0.41
CCc1ccc2c(c1)c1nnc(SCC(=O)Nc3ccc4c(c3)OCO4)nc1n2C | -9.7
CC(C)OCCCN1CC(=O)N2C(c3cccc([N+](=O)[O-])c3)c3[nH]c4ccccc4c3C[C@H]2C1=O (stereo not given in full) | -24.2
O=C(NCCc1nc2ccccc2[nH]1)c1c(F)cccc1F | 0.56
Clc1ccc(OCCSCc2nc3ccccc3[nH]2)cc1 | -20
Cc1[nH]c2ccc(Br)cc2c(=O)c1CN1CCCCCC1 | -31.2
O=C1CC(SCc2nc3ccccc3[nH]2)C(=O)N1c1cccc(Cl)c1 (stereo not given) | -4.5
O=C(NCc1nc2ccccc2[nH]1)C1=C[C@@H](c2ccc(Br)cc2)C[C@@H](OCc2ccc(CO)cc2)O1 | -11.6
O=C(NCCc1nc2ccccc2[nH]1)c1ccc(Cl)cc1 | 5.42
Cn1c(CCNC(=O)c2ccc(Cl)cc2)nc2ccccc21 | 11.6
Cc1cccc(C(=O)NCCc2nc3ccccc3n2CCOc2ccccc2)c1 | 1.28
CC(=O)c1ccc(N2CCN(C(=O)CCCn3c(=O)[nH]c4ccc(Br)cc4c3=O)CC2)cc1 | -14.1
O=C(C[C@H]1C(=O)N(Cc2ccccc2)C[C@@H]1c1ccc(Br)cc1)Nc1ccc(Br)cc1 | -13
